From ChEMBL document CHEMBL2417498, “Design and synthesis of 6,7-methylenedioxy-4-substituted phenylquinolin-2(1H)-one derivatives as novel anticancer agents that induce apoptosis with cell cycle arrest at G2/M phase” (Bioorg Med Chem, 2013)

Legend:
[1] = Cytotoxicity against human H460 cells after 48 hrs by MTT assay; assay type: functional, cell-based; conditions: NCI-H460, 48 h
Summary of the method: (§1)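 Log-phase tumour cells grown in RPMI-1640 with 10% FBS, penicillin/streptomycin and 1% L-glutamine at 37 °C, 5% CO2. Cells treated with vehicle or a range of concentrations for 48 h. Growth measured by MTT reduction, absorbance at 570 nm. IC50 is the concentration giving 50% proliferation inhibition, from 3 independent experiments.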

[2] = test system: SK-OV-3; experiment: Cytotoxicity against human SKOV3 cells after 48 hrs by MTT assay; assay type: functional, cell-based; conditions: SK-OV-3, 48 h; summary of the method: as §1
[3] = test system: MCF7; experiment: Cytotoxicity against human MCF7 cells after 48 hrs by MTT assay; assay type: functional, cell-based; conditions: MCF7, 48 h; summary of the method: as §1
[4] = test system: A498; experiment: Cytotoxicity against human A498 cells after 48 hrs by MTT assay; assay type: functional, cell-based; conditions: A498, 48 h; summary of the method: as §1
[5] = Cytotoxicity against human 2774 cells after 48 hrs by MTT assay; assay type: functional, cell-based
[6] = test system: HL-60; experiment: Cytotoxicity against human HL60 cells after 48 hrs by MTT assay; assay type: functional, cell-based; conditions: HL-60, 48 h; summary of the method: as §1
[7] = test system: Detroit 551; experiment: Cytotoxicity against human Detroit 551 cells after 48 hrs by MTT assay; assay type: cell-based; conditions: Detroit 551, 48 h
Summary of the method: (§2)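 Detroit 551 normal skin cells and Hep 3B hepatoma cells grown in DMEM with 10% FBS, penicillin/streptomycin and 1% L-glutamine at 37 °C, 5% CO2. Log-phase cells treated with vehicle or a range of concentrations for 48 h. MTT reduction read at 570 nm. IC50 (50% proliferation inhibition) taken from 3 independent experiments.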

[8] = test system: COLO 205; experiment: Cytotoxicity against human COLO205 cells after 48 hrs by MTT assay; assay type: functional, cell-based; conditions: COLO 205, 48 h; summary of the method: as §1
[9] = Cytotoxicity against human Hep3B cells after 48 hrs by MTT assay; assay type: functional, cell-based, Hep 3B2; summary of the method: as §2

| Compound | IC50 [1] [µM] | IC50 [2] [µM] | IC50 [3] [µM] | IC50 [4] [µM] | IC50 [5] [µM] | IC50 [6] [µM] | IC50 [7] [µM] | IC50 [8] [µM] | IC50 [9] [µM] |
| --- | --- | --- | --- | --- | --- | --- | --- | --- | --- |
| O=c1cc(-c2ccccc2)c2cc3c(cc2[nH]1)OCO3 | > 50 | > 30 | 18.5 | 42.7 | > 30 | > 50 | > 50 | > 50 | > 50 |
| COc1ccc(OC)c(-c2cc(=O)[nH]c3cc4c(cc23)OCO4)c1 | 10 | 20 | 3.7 | 28.9 | 6.5 | 3.5 | > 100 | 6.1 | 10 |
| COc1cccc(-c2cc(=O)[nH]c3cc4c(cc23)OCO4)c1 | > 10 | 24.6 | 14.9 | > 50 | 15.6 | > 10 | > 10 | 39.6 | > 10 |
| O=c1cc(-c2ccccc2F)c2cc3c(cc2[nH]1)OCO3 | > 100 | > 30 | > 30 | > 50 | 26.4 | > 100 | > 100 | > 50 | > 100 |
| COc1cc(OC)cc(-c2cc(=O)[nH]c3cc4c(cc23)OCO4)c1 | > 10 | > 30 | > 30 | 11.7 | 8.3 | 2.9 | > 10 | > 50 | > 10 |
| COc1ccc(-c2cc(=O)[nH]c3cc4c(cc23)OCO4)cc1OC | 14.4 | 6.4 | 14.3 | 25.6 | 6.6 | 4.1 | 23.6 | 16.8 | 14.6 |
| O=c1[nH]cc(F)c(=O)[nH]1 [FLUOROURACIL] | 26.7 | – | – | – | – | 22.3 | – | – | – |
| O=c1cc(-c2cccc(F)c2)c2cc3c(cc2[nH]1)OCO3 | > 20 | > 30 | > 30 | > 50 | 24.5 | > 20 | > 20 | > 50 | > 20 |
| COc1cccc(OC)c1-c1cc(=O)[nH]c2cc3c(cc12)OCO3 | > 100 | > 30 | 29.8 | > 50 | > 30 | > 100 | > 100 | > 50 | > 100 |
| COc1ccc(-c2cc(=O)[nH]c3cc4c(cc23)OCO4)cc1 | > 20 | 26.8 | > 30 | > 25 | > 30 | > 20 | > 20 | > 50 | > 20 |
| O=c1cc(-c2ccc(F)cc2)c2cc3c(cc2[nH]1)OCO3 | > 20 | > 30 | > 30 | > 50 | 17.6 | > 60 | > 20 | > 50 | > 20 |
| COc1ccccc1-c1cc(=O)[nH]c2cc3c(cc12)OCO3 | > 25 | 26.6 | 27.1 | 9.8 | 18.8 | 10 | > 25 | 18.1 | 23.3 |
| COc1cc(-c2cc(=O)[nH]c3cc4c(cc23)OCO4)cc(OC)c1OC | 7.6 | 0.93 | 4.5 | > 50 | 2.1 | 2.3 | > 25 | > 50 | 5 |
| COc1cc([C@@H]2c3cc4c(cc3[C@@H](O[C@@H]3O[C@@H]5CO[C@@H](C)O[C@H]5[C@H](O)[C@H]3O)[C@H]3COC(=O)[C@H]23)OCO4)cc(OC)c1O [ETOPOSIDE] | 1 | – | – | – | – | 5.48 | – | – | – |
| COc1cc(OC)c(-c2cc(=O)[nH]c3cc4c(cc23)OCO4)c(OC)c1 | 67.6 | > 30 | 21 | > 50 | > 30 | 75 | > 100 | 37.4 | > 100 |
